Measured values as given in ChEMBL document CHEMBL4033782, “Structural Modification of Natural Product Tanshinone I Leading to Discovery of Novel Nitrogen-Enriched Derivatives with Enhanced Anticancer Profile and Improved Drug-like Properties” (J Med Chem, 2018).
In brackets after ≈: the same amount, converted by molar mass.

Assays:
HCT-116 [1] = experiment: Antiproliferative activity against human HCT116 cells after 72 hrs by sulforhodamine B assay; type: functional, cell-based; conditions: HCT-116, 72 h
In short: (§1)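 Cells grown in ATCC-specified medium with 10% heat-inactivated FBS, penicillin/streptomycin and 10 mM Hepes, at 37 °C under 5% CO2. Seeded, cultured overnight, then exposed to gradient concentrations for 72 h. Growth read by SRB staining; inhibition % = [1−(A450 treated/A450 control)]×100. IC50 obtained by the Logit method from independent experiments.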

[2] = MRT (infinity) in Sprague-Dawley rat at 3.0 mg/kg, po; type: ADME, organism-based; conditions: in vivo
In short: (§2)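 Male SD rats dosed orally at 3.0 mg/kg in DMSO/Tween 80/normal saline; plasma profile gives T1/2, Cmax, Tmax, AUC, MRT; F from comparison with 1.0 mg/kg i.v. dosing.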

MGC-803 = experiment: Antiproliferative activity against human MGC803 cells after 72 hrs by sulforhodamine B assay; type: functional, cell-based; conditions: MGC-803, 72 h; in short: as §1
Mus musculus [3] = experiment: Toxicity in BALB/C nude mouse xenografted with human HCT116 cells assessed as body weight loss at 10 mg/kg, iv once daily for 14 days starting on day 14 post tumor implantation measured every 4 days during compound dosing; type: organism-based; conditions: in vivo
In short: (§3)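 Male BALB/c nude mice (18–20 g) with subcutaneous HCT116 implants in right axilla; treatment from day 14 once tumors exceeded 100 mm3, randomized (6/treated, 10/control group); 10 mg/kg i.v. or 30 mg/kg i.p. daily for 14 days in 1% DMSO/saline; 5-FU 15 mg/kg as reference; body weight tracked, mean ± SD of 6 mice.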

Mus musculus [4] = experiment: Toxicity in BALB/C nude mouse xenografted with human HCT116 cells assessed as body weight loss at 30 mg/kg, ip once daily for 14 days starting on day 14 post tumor implantation measured every 4 days during compound dosing; type: organism-based; conditions: in vivo; in short: as §3
HCT-116 [5] = experiment: Induction of apoptosis in human HCT116 cells assessed as early apoptotic cells at 2 uM after 48 hrs by Annexin V-FITC/propidium iodide staining-based FACS analysis (reference value: 2.35%); type: functional
BEL-7404 tumor cell line = experiment: Antiproliferative activity against human Bel7404 cells after 72 hrs by sulforhodamine B assay; type: functional, cell-based; conditions: BEL-7404, 72 h; in short: as §1
KB = experiment: Antiproliferative activity against human KB cells after 72 hrs by sulforhodamine B assay; type: functional, cell-based; in short: as §1
HCT-116 [6] = experiment: Induction of apoptosis in human HCT116 cells assessed as early apoptotic cells at 0.5 uM after 48 hrs by Annexin V-FITC/propidium iodide staining-based FACS analysis (reference value: 2.35%); type: functional
Liver [7] = experiment: Intrinsic clearance in mouse liver microsomes assessed per mg protein up to 60 mins by LC-MS/MS analysis; type: ADME, microsome; conditions: 1 h
In short: (§4)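 Compound at 0.1 μM final (0.01% DMSO, 0.005% BSA) incubated at 37 °C with human, rat or mouse liver microsomes (0.33 mg/mL protein) in 0.1 M Tris/HCl pH 7.4, with 5 mM MgCl2 and 1 mM NADPH. Samples taken at 0, 7, 17, 30 and 60 min, quenched by methanol precipitation, centrifuged, and parent measured by LC-MS/MS. T1/2 and Clint derived.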

[8] = Antiproliferative activity against human KB/VCR cells after 72 hrs by sulforhodamine B assay; type: functional, cell-based; in short: as §1
[9] = Aqueous solubility of the compound in pH 7.5 Tris buffer after 24 hrs by HPLC method; type: physicochemical
DU-145 = experiment: Antiproliferative activity against human DU145 cells after 72 hrs by sulforhodamine B assay; type: functional, cell-based; conditions: DU-145, 72 h; in short: as §1
HCT-116 [10] = experiment: Induction of apoptosis in human HCT116 cells assessed as late apoptotic cells at 1 uM after 48 hrs by Annexin V-FITC/propidium iodide staining-based FACS analysis (reference value: 5.74%); type: functional
Liver [11] = experiment: Intrinsic clearance in human liver microsomes assessed as per mg protein up to 60 mins by LC-MS/MS analysis; type: ADME, microsome; conditions: 1 h; in short: as §4
HCT-116 [12] = experiment: Induction of apoptosis in human HCT116 cells pretreated with Z-VAD-FMK pan-caspase inhibitor for 1 hr assessed as late apoptotic cells at 2 uM after 48 hrs by Annexin V-FITC/propidium iodide staining-based FACS analysis (reference value: 3.15%); type: functional; parameters: scale not given: the % may be the effect or the level left
[13] = Half life in mouse liver microsomes at 0.1 uM up to 60 mins by LC-MS/MS analysis; type: ADME, microsome; conditions: liver microsomes; in short: as §4
[14] = AUC in Sprague-Dawley rat at 1.0 mg/kg, iv; type: ADME, organism-based; conditions: in vivo
In short: (§5)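 Male SD rats dosed i.v. at 1.0 mg/kg or orally at 3.0 mg/kg. Vehicle is DMSO, Tween 80 and normal saline. Plasma concentration–time data give CL, Vss, T1/2, Cmax, Tmax, MRT, AUC and oral bioavailability F.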

HCT-116 [15] = experiment: Induction of apoptosis in human HCT116 cells pretreated with Z-VAD-FMK pan-caspase inhibitor for 1 hr assessed as late apoptotic cells at 1 uM after 48 hrs by Annexin V-FITC/propidium iodide staining-based FACS analysis (reference value: 3.15%); type: functional; parameters: scale not given: the % may be the effect or the level left
HCT-116 [16] = experiment: Induction of apoptosis in human HCT116 cells assessed as late apoptotic cells at 0.5 uM after 48 hrs by Annexin V-FITC/propidium iodide staining-based FACS analysis (reference value: 5.74%); type: functional
HCT-116 [17] = experiment: Induction of apoptosis in human HCT116 cells pretreated with Z-VAD-FMK pan-caspase inhibitor for 1 hr assessed as late apoptotic cells at 0.5 uM after 48 hrs by Annexin V-FITC/propidium iodide staining-based FACS analysis (reference value: 3.15%); type: functional; parameters: scale not given: the % may be the effect or the level left
A549 = experiment: Antiproliferative activity against human A549 cells after 72 hrs by sulforhodamine B assay; type: functional, cell-based; conditions: A549, 72 h; in short: as §1
[18] = Volume of distribution at steady state in Sprague-Dawley rat at 1.0 mg/kg, iv; type: ADME, organism-based; conditions: in vivo, read-out: Vdss
In short: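 Male SD rats given 1.0 mg/kg i.v. in DMSO/Tween 80/normal saline vehicle; plasma concentration–time profile used for clearance, Vss, MRT.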

[19] = Half life in Sprague-Dawley rat at 1.0 mg/kg, iv; type: ADME, organism-based; conditions: in vivo; in short: as §5
[20] = Cmax in Sprague-Dawley rat at 3.0 mg/kg, po; type: ADME, organism-based; parameters: dose 3 mg/kg, route oral; conditions: in vivo; in short: as §5
NCI-H460 = experiment: Antiproliferative activity against human H460 cells after 72 hrs by sulforhodamine B assay; type: functional, cell-based; conditions: NCI-H460, 72 h; in short: as §1
HCT-116 [21] = experiment: Induction of apoptosis in human HCT116 cells pretreated with Z-VAD-FMK pan-caspase inhibitor for 1 hr assessed as early apoptotic cells at 2 uM after 48 hrs by Annexin V-FITC/propidium iodide staining-based FACS analysis (reference value: 1.34%); type: functional; parameters: scale not given: the % may be the effect or the level left
[22] = Antiproliferative activity against human HepG cells after 72 hrs by sulforhodamine B assay; type: functional, cell-based; in short: as §1
[23] = Oral bioavailability in Sprague-Dawley rat at 3.0 mg/kg; type: ADME, organism-based; conditions: in vivo; in short: as §2
[24] = AUC in Sprague-Dawley rat at 3.0 mg/kg, po; type: ADME, organism-based; conditions: in vivo; in short: as §5
HUVEC = experiment: Antiproliferative activity against human HUVEC cells after 72 hrs by sulforhodamine B assay; type: cell-based; in short: as §1
[25] = Half life in Sprague-Dawley rat at 3.0 mg/kg, po; type: ADME, organism-based; conditions: in vivo; in short: as §5
[26] = Tmax in Sprague-Dawley rat at 3.0 mg/kg, po; type: ADME, organism-based; conditions: in vivo; in short: as §2

CCN(CC)CCCn1c2c(c3ccccc3c1=O)C(=O)C(=O)c1cc(C)oc1-2
IC50 (HCT-116 [1]): 140 nM | MRT inf [2]: 3.72 h | IC50 (MGC-803): 260 nM | Activity (Mus musculus [3]): Non-Toxic | Activity (Mus musculus [4]): Non-Toxic | Activity (HCT-116 [5]): 23.98% | IC50 (BEL-7404 tumor cell line): 360 nM | IC50 (KB): 120 nM | Activity (HCT-116 [6]): 2.39% | intrinsic clearance (Liver [7]): 38.5 mL/min/g | IC50 [8]: 330 nM | solubility at 24 h [9]: 15.7 mg/mL (≈ 40.1 mM) | IC50 (DU-145): 220 nM | Activity (HCT-116 [10]): 9.09% | intrinsic clearance (Liver [11]): 23.5 mL/min/g | Activity (HCT-116 [12]): 22.49% | half-life at 0.1 µM [13]: 54.5 min | AUC [14]: 114 ng·h/mL | Activity (HCT-116 [15]): 6.47% | Activity (HCT-116 [16]): 4.19% | Activity (HCT-116 [17]): 4.09% | IC50 (A549): 190 nM | Vd [18]: 7.98 L/kg | half-life [19]: 90.6 min | Cmax [20]: 33.7 ng/mL | IC50 (NCI-H460): 170 nM | Activity (HCT-116 [21]): 11.88% | IC50 [22]: 1310 nM | bioavailability [23]: 21% | AUC [24]: 81.4 ng·h/mL | IC50 (HUVEC): 2520 nM | half-life [25]: 155 min | Tmax [26]: 15 min
